The M2OR odorant receptor database

What was measured:
Details in all cases: stereoisomer not certain
OR52I1 (Homo sapiens) = biological target: T1, OR52I1 (Homo sapiens) (UniProt Q8NGK6)
T1 sequence (whole entry): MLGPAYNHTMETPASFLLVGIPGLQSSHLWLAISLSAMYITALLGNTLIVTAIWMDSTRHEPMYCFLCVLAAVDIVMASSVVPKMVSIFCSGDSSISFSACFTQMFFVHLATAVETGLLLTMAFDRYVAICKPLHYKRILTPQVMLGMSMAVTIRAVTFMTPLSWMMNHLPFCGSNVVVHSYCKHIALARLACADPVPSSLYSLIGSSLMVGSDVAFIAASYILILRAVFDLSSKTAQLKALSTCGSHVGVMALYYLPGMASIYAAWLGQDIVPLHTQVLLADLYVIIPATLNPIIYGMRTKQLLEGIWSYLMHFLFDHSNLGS
Procedure, shortened: (§1)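 Transient luciferase assays in mammalian cell lines were common, though methods varied by source. The values come from published papers and their supplementary material, with extra details from the original authors when needed. Responsive refers to a measured signal the original authors judged statistically different from baseline, and non-responsive (inactive) to the remainder.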

OR52I2 (Homo sapiens) = biological target: T2, OR52I2 (Homo sapiens) (UniProt Q8NH67)
T2 sequence (whole entry): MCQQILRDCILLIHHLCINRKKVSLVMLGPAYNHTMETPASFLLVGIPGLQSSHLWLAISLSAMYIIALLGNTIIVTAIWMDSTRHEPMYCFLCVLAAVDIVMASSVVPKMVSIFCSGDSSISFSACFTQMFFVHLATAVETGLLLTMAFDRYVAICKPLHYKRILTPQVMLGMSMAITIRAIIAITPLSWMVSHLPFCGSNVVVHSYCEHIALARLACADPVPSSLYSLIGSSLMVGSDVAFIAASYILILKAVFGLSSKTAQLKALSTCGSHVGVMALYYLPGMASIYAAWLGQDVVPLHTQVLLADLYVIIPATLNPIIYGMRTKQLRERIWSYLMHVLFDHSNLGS
Procedure, shortened: as §1

OR52J3 (Homo sapiens) = OR52J3 (Homo sapiens) (UniProt Q8NH60)
Chain of OR52J3 (Homo sapiens) (Q8NH60 whole entry): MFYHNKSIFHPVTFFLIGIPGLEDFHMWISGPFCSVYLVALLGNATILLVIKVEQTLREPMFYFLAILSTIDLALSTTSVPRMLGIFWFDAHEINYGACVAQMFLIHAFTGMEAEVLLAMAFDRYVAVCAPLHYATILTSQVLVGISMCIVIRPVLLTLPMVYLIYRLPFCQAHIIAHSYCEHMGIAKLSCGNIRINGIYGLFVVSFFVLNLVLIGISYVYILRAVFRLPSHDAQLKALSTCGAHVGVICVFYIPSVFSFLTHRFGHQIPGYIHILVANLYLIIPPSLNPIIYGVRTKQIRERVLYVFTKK
Procedure, shortened: as §1

OR52K1 (Homo sapiens) = biological target: T3, OR52K1 (Homo sapiens) (UniProt Q8NGK4)
T3 sequence (whole entry): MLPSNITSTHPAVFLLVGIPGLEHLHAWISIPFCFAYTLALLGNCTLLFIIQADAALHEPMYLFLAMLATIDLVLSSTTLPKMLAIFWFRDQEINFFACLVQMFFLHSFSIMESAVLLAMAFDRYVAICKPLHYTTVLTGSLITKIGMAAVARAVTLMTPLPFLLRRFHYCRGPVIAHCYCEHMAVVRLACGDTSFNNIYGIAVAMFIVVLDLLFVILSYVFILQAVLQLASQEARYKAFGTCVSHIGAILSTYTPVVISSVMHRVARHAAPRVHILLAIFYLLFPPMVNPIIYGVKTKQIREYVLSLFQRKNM
Procedure, shortened: as §1

OR52K2 (Homo sapiens) = biological target: T4, OR52K2 (Homo sapiens) (UniProt Q8NGK3)
T4 sequence (whole entry): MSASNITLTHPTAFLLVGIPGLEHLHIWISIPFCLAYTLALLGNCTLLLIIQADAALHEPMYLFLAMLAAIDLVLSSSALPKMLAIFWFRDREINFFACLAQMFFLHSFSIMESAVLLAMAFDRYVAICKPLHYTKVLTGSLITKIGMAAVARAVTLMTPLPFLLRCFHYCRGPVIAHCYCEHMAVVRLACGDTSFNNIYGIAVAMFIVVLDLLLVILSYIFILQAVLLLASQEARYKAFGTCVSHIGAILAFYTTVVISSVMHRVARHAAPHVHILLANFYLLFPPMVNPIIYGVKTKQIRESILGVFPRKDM
Procedure, shortened: as §1

OR52L1 (Homo sapiens) = biological target: T5, OR52L1 (Homo sapiens) (UniProt Q8NGH7)
T5 sequence (whole entry): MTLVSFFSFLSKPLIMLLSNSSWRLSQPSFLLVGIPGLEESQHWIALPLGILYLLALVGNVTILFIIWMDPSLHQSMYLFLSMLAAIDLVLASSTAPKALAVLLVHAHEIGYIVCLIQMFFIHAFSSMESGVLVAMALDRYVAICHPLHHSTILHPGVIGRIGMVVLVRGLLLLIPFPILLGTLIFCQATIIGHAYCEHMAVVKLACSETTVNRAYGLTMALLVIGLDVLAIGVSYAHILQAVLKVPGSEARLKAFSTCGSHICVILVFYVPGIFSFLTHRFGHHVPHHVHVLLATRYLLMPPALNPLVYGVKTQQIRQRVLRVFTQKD
Procedure, shortened: as §1

OR52M1 (Homo sapiens) = biological target: T6, OR52M1 (Homo sapiens) (UniProt Q8NGK5)
T6 sequence (whole entry): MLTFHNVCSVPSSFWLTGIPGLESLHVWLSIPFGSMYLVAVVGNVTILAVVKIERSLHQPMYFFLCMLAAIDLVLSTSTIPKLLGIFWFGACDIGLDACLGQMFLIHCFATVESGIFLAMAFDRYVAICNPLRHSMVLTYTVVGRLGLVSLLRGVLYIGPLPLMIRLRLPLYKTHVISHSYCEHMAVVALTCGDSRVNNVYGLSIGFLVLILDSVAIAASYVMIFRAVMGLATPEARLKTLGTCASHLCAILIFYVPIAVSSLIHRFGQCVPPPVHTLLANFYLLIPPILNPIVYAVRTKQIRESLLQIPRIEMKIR
Procedure, shortened: as §1

OR52N1 (Homo sapiens) = biological target: T7, OR52N1 (Homo sapiens) (UniProt Q8NH53)
T7 sequence (whole entry): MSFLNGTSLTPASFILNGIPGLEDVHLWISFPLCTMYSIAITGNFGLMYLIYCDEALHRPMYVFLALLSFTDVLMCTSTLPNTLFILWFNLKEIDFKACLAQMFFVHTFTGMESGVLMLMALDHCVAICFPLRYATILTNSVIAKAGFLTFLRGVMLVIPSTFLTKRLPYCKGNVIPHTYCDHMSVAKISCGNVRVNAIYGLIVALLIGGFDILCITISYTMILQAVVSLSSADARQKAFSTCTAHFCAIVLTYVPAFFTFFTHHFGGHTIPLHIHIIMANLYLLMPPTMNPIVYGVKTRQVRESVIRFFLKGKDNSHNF
Procedure, shortened: as §1

OR52N2 (Homo sapiens) = biological target: T8, OR52N2 (Homo sapiens) (UniProt Q8NGI0)
T8 sequence (whole entry): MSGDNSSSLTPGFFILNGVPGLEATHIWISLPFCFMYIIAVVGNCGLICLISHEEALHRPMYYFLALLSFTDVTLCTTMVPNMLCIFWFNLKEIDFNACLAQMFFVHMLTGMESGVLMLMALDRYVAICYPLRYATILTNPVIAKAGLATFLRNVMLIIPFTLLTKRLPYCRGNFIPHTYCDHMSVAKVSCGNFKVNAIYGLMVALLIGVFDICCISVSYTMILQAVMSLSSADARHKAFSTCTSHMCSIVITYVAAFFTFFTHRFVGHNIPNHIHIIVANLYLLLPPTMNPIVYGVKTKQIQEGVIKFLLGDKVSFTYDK
Procedure, shortened: as §1

OR52N4 (Homo sapiens) = biological target: T9, OR52N4 (Homo sapiens) (UniProt Q8NGI2)
T9 sequence (whole entry): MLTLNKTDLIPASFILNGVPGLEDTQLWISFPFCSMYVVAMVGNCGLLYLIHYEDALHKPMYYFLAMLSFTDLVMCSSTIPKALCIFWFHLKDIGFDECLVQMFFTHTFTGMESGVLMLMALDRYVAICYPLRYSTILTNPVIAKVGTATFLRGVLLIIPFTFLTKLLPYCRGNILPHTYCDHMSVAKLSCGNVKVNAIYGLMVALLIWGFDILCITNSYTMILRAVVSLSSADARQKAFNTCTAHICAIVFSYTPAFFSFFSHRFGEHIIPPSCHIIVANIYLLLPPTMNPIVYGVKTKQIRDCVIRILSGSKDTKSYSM
Procedure, shortened: as §1

OR52N5 (Homo sapiens) = biological target: T10, OR52N5 (Homo sapiens) (UniProt Q8NH56)
T10 sequence (whole entry): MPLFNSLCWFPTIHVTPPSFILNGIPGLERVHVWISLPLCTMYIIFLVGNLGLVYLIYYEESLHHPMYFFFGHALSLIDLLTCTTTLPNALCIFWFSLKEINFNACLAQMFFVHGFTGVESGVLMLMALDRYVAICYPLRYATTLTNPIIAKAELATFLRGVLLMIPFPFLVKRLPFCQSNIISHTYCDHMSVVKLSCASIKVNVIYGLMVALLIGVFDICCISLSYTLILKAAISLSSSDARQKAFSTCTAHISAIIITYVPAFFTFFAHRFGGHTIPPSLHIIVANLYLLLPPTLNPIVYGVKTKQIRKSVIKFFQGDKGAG
Procedure, shortened: as §1

OR52R1 (Homo sapiens) = biological target: T11, OR52R1 (Homo sapiens) (UniProt Q8NGF1)
T11 sequence (whole entry): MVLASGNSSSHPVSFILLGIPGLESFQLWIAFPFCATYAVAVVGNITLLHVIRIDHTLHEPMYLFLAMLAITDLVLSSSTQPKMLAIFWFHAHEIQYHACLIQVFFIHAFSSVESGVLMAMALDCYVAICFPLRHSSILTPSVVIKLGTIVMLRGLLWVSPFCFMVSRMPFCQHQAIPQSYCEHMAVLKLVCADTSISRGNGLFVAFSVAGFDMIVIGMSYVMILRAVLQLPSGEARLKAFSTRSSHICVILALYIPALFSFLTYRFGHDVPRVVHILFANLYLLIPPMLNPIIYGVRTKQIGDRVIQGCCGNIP
Procedure, shortened: as §1

OR52W1 (Homo sapiens) = biological target: T12, OR52W1 (Homo sapiens) (UniProt Q6IF63)
T12 sequence (whole entry): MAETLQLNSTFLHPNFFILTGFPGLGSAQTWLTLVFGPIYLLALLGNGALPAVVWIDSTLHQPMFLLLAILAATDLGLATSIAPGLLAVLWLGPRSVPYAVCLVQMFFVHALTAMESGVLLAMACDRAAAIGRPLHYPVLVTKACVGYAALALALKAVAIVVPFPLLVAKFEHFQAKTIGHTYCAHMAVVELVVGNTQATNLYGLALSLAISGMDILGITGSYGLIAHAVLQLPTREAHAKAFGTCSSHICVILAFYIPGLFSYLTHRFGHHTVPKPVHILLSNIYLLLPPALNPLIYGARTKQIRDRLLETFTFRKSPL
Procedure, shortened: as §1

OR56A1 (Homo sapiens) = biological target: T13, OR56A1 (Homo sapiens) (UniProt Q8NGH5)
T13 sequence (whole entry): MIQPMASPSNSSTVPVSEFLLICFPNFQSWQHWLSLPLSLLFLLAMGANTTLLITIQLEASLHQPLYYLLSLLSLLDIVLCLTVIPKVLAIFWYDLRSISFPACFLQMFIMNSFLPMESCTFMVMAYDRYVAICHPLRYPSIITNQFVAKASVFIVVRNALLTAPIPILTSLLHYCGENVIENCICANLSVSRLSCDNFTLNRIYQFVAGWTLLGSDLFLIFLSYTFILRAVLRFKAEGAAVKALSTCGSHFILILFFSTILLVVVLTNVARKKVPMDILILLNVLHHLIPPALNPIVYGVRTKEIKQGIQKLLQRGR
Procedure, shortened: as §1

OR56A3 (Homo sapiens) = biological target: T14, OR56A3 (Homo sapiens) (UniProt Q8NH54)
T14 sequence (whole entry): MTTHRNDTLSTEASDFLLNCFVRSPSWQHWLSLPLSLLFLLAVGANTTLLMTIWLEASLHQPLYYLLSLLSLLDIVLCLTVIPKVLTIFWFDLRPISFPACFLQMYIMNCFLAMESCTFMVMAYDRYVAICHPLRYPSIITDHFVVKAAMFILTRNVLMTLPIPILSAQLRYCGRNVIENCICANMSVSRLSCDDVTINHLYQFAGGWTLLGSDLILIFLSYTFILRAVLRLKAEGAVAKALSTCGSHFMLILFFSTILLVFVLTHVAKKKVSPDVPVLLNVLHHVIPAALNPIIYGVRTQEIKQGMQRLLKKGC
Procedure, shortened: as §1

OR56A5 (Homo sapiens) = biological target: T15, OR56A5 (Homo sapiens) (UniProt P0C7T3)
T15 sequence (whole entry): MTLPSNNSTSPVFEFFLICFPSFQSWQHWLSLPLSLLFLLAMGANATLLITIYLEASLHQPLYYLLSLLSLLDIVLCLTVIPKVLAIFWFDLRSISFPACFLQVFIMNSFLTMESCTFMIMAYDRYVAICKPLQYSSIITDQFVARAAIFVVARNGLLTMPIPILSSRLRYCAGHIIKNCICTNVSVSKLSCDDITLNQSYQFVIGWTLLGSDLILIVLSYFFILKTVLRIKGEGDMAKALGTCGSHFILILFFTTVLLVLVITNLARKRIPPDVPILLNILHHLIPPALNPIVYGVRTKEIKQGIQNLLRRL
Procedure, shortened: as §1

OR56B1 (Homo sapiens) = biological target: T16, OR56B1 (Homo sapiens) (UniProt Q8NGI3)
T16 sequence (whole entry): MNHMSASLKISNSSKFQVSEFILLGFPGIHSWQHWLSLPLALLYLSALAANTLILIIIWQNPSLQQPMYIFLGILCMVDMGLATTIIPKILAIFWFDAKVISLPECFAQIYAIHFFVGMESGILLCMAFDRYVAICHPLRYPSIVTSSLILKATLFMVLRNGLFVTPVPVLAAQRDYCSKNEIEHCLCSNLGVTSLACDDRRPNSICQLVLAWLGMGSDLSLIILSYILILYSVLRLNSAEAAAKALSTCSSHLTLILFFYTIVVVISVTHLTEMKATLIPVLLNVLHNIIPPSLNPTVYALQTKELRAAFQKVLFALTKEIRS
Procedure, shortened: as §1

Measured: odorant receptor agonist call

CC1=NC(C)C(C)S1 (configuration not stated)
inactive: all assays above
